# Assay outcomes: PubChem, several laboratories
# Compounds with a hit are over-represented: about 3.2% of the library has one in this group of screens.
# SMARCA2 activ: SMARCA2 function activation, primary screen; MG213 cells, MMTV-luciferase reporter, dexamethasone, overnight; activation, % at 9.1 µM; 1% of 370,000 active; in the data active means activation above about 7.8%;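 further: 0% = vehicle wells and 100% = reference activator wells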
# JMJD2C inh: inhibitors of human GASC-1 (JMJD2C) demethylase | Q9H3R0 | GST-JMJD2C(1-420) H3K9me3 demethylation, DELFIA europium | inhibition, % at 2.35 µM | 0.069% of 330,000 active;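 active means more than half of a compound's replicate wells show inhibition beyond 50%, single wells judged on their own value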;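 further: signal counts dimethyl H3K9 product captured on neutravidin plate; 0% = median of DMSO wells and 100% = 0.3 times that DMSO median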
# NR2E3 ag-1: activates human NR2E3 receptor. CHO-S Gal4-NCOR/VP16-NR2E3 two-hybrid, luciferase. Q9Y5X4. 0.35% of 360,000 active. inhibition of corepressor binding, % at 3.98 µM. AID 602229;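 active means inhibition above the mean of all tested compounds plus 3 SD, cut at about 70% in these data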;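 further: 0% = DMSO with NR2E3 transfected cells and 100% = cells lacking NR2E3 construct; higher means lower luciferase signal from less NR2E3 corepressor binding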
# Target sequence (Q9Y5X4 whole entry, looked up, the tested form may be a part): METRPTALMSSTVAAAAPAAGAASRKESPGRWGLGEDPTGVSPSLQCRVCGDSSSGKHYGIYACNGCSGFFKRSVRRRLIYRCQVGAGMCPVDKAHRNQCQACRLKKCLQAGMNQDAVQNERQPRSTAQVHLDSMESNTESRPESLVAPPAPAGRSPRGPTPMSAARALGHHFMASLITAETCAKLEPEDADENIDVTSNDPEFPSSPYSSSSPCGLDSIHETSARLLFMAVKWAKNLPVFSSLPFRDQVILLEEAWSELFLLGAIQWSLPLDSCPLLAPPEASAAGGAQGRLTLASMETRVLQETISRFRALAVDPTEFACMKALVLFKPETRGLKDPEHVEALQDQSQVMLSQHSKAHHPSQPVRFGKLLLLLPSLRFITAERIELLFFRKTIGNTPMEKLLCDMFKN
# DAX1 inh-1: inhibits human nuclear receptor DAX1; P51843; 0.99% of 340,000 active; inhibition, % at 6.75 µM; HEK293 Gal4-DAX1 luciferase reporter, luminescence;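 active means inhibition above the mean over all tested compounds plus 3 SD, cut at about 4.2% in these data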;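 further: 0% = DAX1-transfected cells with DMSO and 100% = empty-vector control cells with DMSO; inhibition shows as a rise in luminescence from relieved DAX1 repression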
# Target sequence (P51843 207-470 limits assumed): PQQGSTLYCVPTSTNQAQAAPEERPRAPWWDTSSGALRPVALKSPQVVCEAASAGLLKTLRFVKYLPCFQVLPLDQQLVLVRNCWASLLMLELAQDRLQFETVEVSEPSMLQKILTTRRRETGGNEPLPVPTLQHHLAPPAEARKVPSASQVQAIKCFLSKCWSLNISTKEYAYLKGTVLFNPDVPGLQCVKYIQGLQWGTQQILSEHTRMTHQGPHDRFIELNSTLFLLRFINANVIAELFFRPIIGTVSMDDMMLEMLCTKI
# NR2E3 ag-2: activates human photoreceptor nuclear receptor NR2E3. Q9Y5X4. GST-NR2E3/biotin-RetCOR TR-FRET, 1536-well. inhibition of corepressor binding, % at 4.78 µM. 0.12% of 320,000 active;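 active means percent inhibition above the cutoff of mean plus 3 SD of all tested compounds, set per screening campaign, cut at about 20% in these data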;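 further: 0% = DMSO wells and 100% = biotin wells as full block of FRET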
#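 System: GST-NR2E3 and biotin-RetCOR proteins; probe or stimulus: 7 nM biotin-RetCOR; doses: compound at 4.8 µM, single dose; schedule: Compound–protein incubation for 5 h at 4 °C; detection: time-resolved FRET; read-out: percent inhibition; controls: biotin wells as high control, 0.6% DMSO wells as low control; format: 1536-well plates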
# DAX1 inh-2: blocks DAX1 repression of SF-1 activated StAR promoter | 1.1% of 370,000 active | AID 652010 | inhibition, % at 6.8 µM | HEK293T StAR-luciferase reporter, SF-1/DAX-1 repression relief;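 active means inhibition above the mean over all tested compounds plus 3 SD, cut at about 3.6% in these data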;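 further: 0% = DAX-1 cells with DMSO and 100% = cells lacking DAX-1 with DMSO; higher inhibition means more luminescence from relief of DAX-1 repression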
# SMARCA2 act conf: SMARCA2 activation, confirmation screen | shares compounds with SMARCA2 activ | MG213 cells, MMTV-luciferase with dexamethasone, luminescence, overnight; MG213 cells expressing E1A, Rb sequestered; DMSO wells 0%, reference activator 100% | activation, % at 9.1 µM | 30% of 3,500 active | AID 652260;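 active means activation above its plate's cutoff, the mean activation of tested wells plus 3 SD, cut at about 7.9% in these data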
# GAL4-VP16 Luc: counter-screen for SMARCA2 activators: GAL4-VP16 luciferase reporter activation | shares compounds with SMARCA2 activ | HEK293 GAL4-VP16 pG5luc reporter, luciferase luminescence; scaled: DMSO wells 0%, SAHA wells 100% | activation, % at 9.1 µM | 41% of 3,500 active;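 active means activation above the solvent-only control well mean plus 3 SD, averaged across control plates, cut at about 5.2% in these data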
# An asterisk follows results filed as active; nt = no result shown.
SMILES,SMARCA2 activ,JMJD2C inh,NR2E3 ag-1,DAX1 inh-1,NR2E3 ag-2,DAX1 inh-2,SMARCA2 act conf,GAL4-VP16 Luc
Cc1ccc(-n2c(Cc3cccs3)nnc2SCc2ccc([N+](=O)[O-])cc2)cc1,-5,nt,nt,nt,nt,-1,nt,nt
COc1cccc(-c2ccc(CC[C@H]3O[C@H]4CC[C@@H](CO)O[C@H]4C[C@H]3NC(=O)c3cnccn3)cc2)c1,-2,nt,nt,nt,nt,0,nt,nt
CC(C)n1c(O)c(N=Nc2ccc(Cl)c(C(=O)O)c2)c2ccccc21,0,-1,2,3,-3,0,nt,nt
COC(=O)[C@]12C[C@H](CC(=O)NCCCN3CCCC3=O)C(=O)N(CCc3ccc(OC)c(OC)c3)C1=C[C@H](C(C)C)O[C@@H]2C1CC1,0,nt,nt,nt,nt,0,nt,nt
Cc1ccc(C(=O)Nc2cccc(C(=O)N3CCOCC3)c2)cc1,16*,8,-35,1,-2,1,8.3*,3
CC(=O)c1ccc(NC(=O)c2ccc([N+](=O)[O-])o2)cc1,9.4*,15,1,-2,nt,-1,19*,4
COc1ccc(Cc2nc3ccc(C(=O)NCc4cc(C)no4)cc3o2)cc1,10*,7,-127,1,0,3.7*,2,5.7*
Cc1cccc(-c2nnc(SCC(=O)c3ccc(F)cc3)n2C)c1,7,nt,nt,nt,nt,0,nt,nt
CCN1CCc2nc(NC(=O)c3ccc4c(c3)OCCO4)sc2C1,8.7*,13,-44,1,0,3,7,11*
O=C(CSc1nnc(-c2ccccc2)n1-c1ccc(Cl)cc1)c1ccc(F)cc1,-3,nt,nt,nt,nt,-1,nt,nt
C[C@@H]1COc2cc(N3CCC[C@H]3CO)ccc2S(=O)(=O)N1,8.0*,nt,9,nt,nt,2,-4,-1
CS(=O)(=O)c1ccc(C(=O)OCC(=O)NCc2cccs2)cc1[N+](=O)[O-],12*,-4,-12,0,nt,-1,-14,2
O=C(O)/C=C/C(=O)c1ccc2c(c1)CCc1ccccc1-2,11*,-7,-100,-2,3,-1,7,6.5*
C[C@H](CO)N1C[C@H](C)[C@@H](CN(C)S(=O)(=O)c2ccccc2)Oc2ccc(NC(=O)C3CCCCC3)cc2C1=O,2,nt,-6,0,nt,0,nt,nt
CCn1cc(CNC(=O)NC2CCCCC2)c(C)n1,12*,-9,-38,1,0,1,3,4
COc1ccc(/C=C2\COc3ccccc3C2=O)c(OC)c1,8.9*,-10,-29,3,2,1,6,5.2*
COc1cccc(C2(c3cccc(OC)c3)CC2C(=O)Nc2cccc3ccccc23)c1 (stereo not drawn),9.6*,3,-5,2,3,0,-7,1
COc1cc(C)ccc1OCc1cc(C(=O)NC(C)Cn2cncn2)no1 (stereo not drawn),1,-5,-119,2,1,2,nt,nt
COC(=O)c1cccc(NC(=O)/C=C/c2ccc3c(c2)OCO3)c1,8.2*,-9,-40,-4,2,3,-2,4
Cc1ccnc(NC(=S)NC(=O)/C=C/c2ccco2)c1,8.0*,0,-60,2,-4,1,11*,8.9*
COc1cccc(NC(=O)CCC2CCN(C(=O)C3CC=CCC3)CC2)c1 (stereo not drawn),8.0*,-1,-20,0,-4,0,-3,2
CCOC(=O)[C@]12CCCCC/C=C\1N(CCc1ccc(Cl)cc1)C(=O)[C@H]2CC(=O)N1CCN(C(=O)C2CC2)CC1,1,nt,nt,nt,nt,-1,nt,nt
COc1cccc(-c2nnc3sc(-c4cccs4)nn23)c1,0,3,-59,3,0,0,nt,nt
O=C(CCOc1ccccc1F)N1CCN(c2ccccc2O)CC1,10*,1,-64,0,7,0,5,9.1*
O=C(O)c1cc(Br)ccn1,-2,4,-1,1,2,-1,nt,nt
SMILES,SMARCA2 activ,JMJD2C inh,NR2E3 ag-1,DAX1 inh-1,NR2E3 ag-2,DAX1 inh-2,SMARCA2 act conf,GAL4-VP16 Luc
COC(=O)[C@]12C[C@H](CC(=O)NCc3ccc(OC)c(OC)c3)C(=O)N(Cc3ccco3)C1=C[C@H](C1CCCC1)O[C@@H]2C,-2,nt,nt,nt,nt,0,nt,nt
CCOC(=O)/C(C#N)=C/c1c[nH]c2ccccc12,11*,1,28,1,4,0,5,4
O=C(NCC1OCCc2ccccc21)c1ccc(NC(=O)c2ccc(Cl)cc2Cl)cc1 (stereo not drawn),9.4*,-4,-18,1,0,-1,-4,1
O=C1N2Cc3ccccc3C2CS(=O)(=O)N1CCc1ccccc1 (stereo not drawn),3,nt,nt,nt,nt,1,nt,nt
Cc1ccc(C(=O)Cn2cncn2)cc1,10*,8,-2,1,4,0,-2,0
O=C(C1CCCN1S(=O)(=O)c1ccccc1[N+](=O)[O-])N1CCc2ccccc2C1 (stereo not drawn),-2,nt,nt,nt,nt,0,nt,nt
CC(=O)N1CCCc2cc(S(=O)(=O)N3CCCC3)ccc21,-2,1,7,0,5,0,nt,nt
C/C(=N\NC(=O)c1nn(C)cc1Cl)c1ccncc1,9.5*,-9,-19,1,0,1,0,-1
CN(C)c1cccc(CNC(=O)c2csc([C@@H]3O[C@H](CO)[C@H](O)[C@H](O)[C@H]3O)n2)c1,-2,nt,10,nt,nt,0,nt,nt
COC(=O)C1CN(Cc2ccc(Cl)cc2)CCS(=O)(=O)N1Cc1cn(Cc2ccc(F)cc2)nn1 (stereo not drawn),-3,nt,nt,nt,nt,-1,nt,nt
CCCCc1ccc(NC(=O)COCC)cc1,8.1*,-15,-29,1,-1,0,3,5
COc1ccc(C2=NN(C(=O)CSc3nnc(C)c(=O)n3N)C(c3ccco3)C2)cc1 (stereo not drawn),13*,-27,-26,1,1,1,2,1
Cc1cccc(-c2nnc(SCc3cccc4ccccc34)n2-c2ccc(Cl)cc2)c1,-7,nt,nt,nt,nt,-3,nt,nt
Cc1ccc2nc(Cl)c3cc(C(=O)NCCCN4CCCC4)sc3c2c1,14*,3,6,1,-2,2,10*,1
O=C(CNS(=O)(=O)c1ccc(F)cc1)N1CCN(c2ccccn2)CC1,-6,nt,nt,nt,nt,-2,nt,nt
CCN(CC)C(=O)CNc1nnnn1-c1ccccc1,1,nt,nt,nt,nt,0,nt,nt
CCCCC(=O)c1ccc(O)cc1,-1,-4,-11,-1,0,0,nt,nt
CC(=O)c1cc(-c2ccc(-c3cc(C(=O)O)c4ccccc4n3)cc2)c(=O)n2c1CCC2,-3,nt,nt,nt,nt,0,nt,nt
